The source of these data is ChEMBL document CHEMBL1147538, “Antibacterial activity of glycine betaine analogues: involvement of osmoporters” (Bioorg Med Chem Lett, 2004).

Molecules are shown by their SMILES.

Assay type in all cases: functional, organism-based
The subject of one assay is Acinetobacter baumannii. The assay is described as follows: Effect (1 mM) on Acinetobacter baumannii growth under stressing conditions; Expressed as absorbance (OD) at 570 nm; Control 1.14 nm. A digest of the protocol:
(§1)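 Aerobic culture in a defined classic medium (M63, M9, SMM or LAS, chosen per species). Hyperosmotic stress was imposed with NaCl at 0.3–0.5 M final, set by each bacterium's salt tolerance. Each betaine analogue was added at 1 mM. Bacterial yield was read as absorbance at 570 nm and compared with a control culture without analogue.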

The test system of another assay is Aeromonas hydrophila. The assay is described as follows: Effect (1 mM) on Aeromonas hydrophila growth under stressing conditions; Expressed as absorbance (OD) at 570 nm; Control 1.65 nm. In short, it runs like this:
as §1

The test system of a further assay is Bacillus subtilis. Nature of the assay: Effect (1 mM) on Bacillus subtilis growth under stressing conditions; Expressed as absorbance (OD) at 570 nm; Control 3.20 nm. In short, it runs like this: as §1
The subject of the next assay is Brevibacterium linens. The assay is described as follows: Effect (1 mM) on Brevibacterium linens growth under stressing conditions; Expressed as absorbance (OD) at 570 nm; Control 1.76 nm.
In a further assay the test system is Citrobacter freundii. Nature of the assay: Effect (1 mM) on Citrobacter freundii growth under stressing conditions; Expressed as absorbance (OD) at 570 nm; Control 1.09 nm. A digest of the protocol: as §1
Assay [1] relates to Corynebacterium glutamicum. Nature of the assay: Effect (1 mM) on Corynebacterium glutamicum growth under stressing conditions; Expressed as absorbance (OD) at 570 nm; Control 0.87 nm. A digest of the protocol:
as §1

The next assay has as its system Enterococcus faecalis. The assay is described as follows: Effect (1 mM) on Enterococcus faecalis growth under stressing conditions; Expressed as absorbance (OD) at 570 nm; Control 1.16 nm. A digest of the protocol: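 Enterococcus was grown aerobically in defined M9 medium made hyperosmotic with NaCl (0.3–0.5 M final, set by tolerance). Each betaine analogue was supplied at 1 mM. Yield was read as OD at 570 nm against an untreated control.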

The next assay deals with Dickeya chrysanthemi. Nature of the assay: Effect (1 mM) on Erwinia chrysanthemi growth under stressing conditions; Expressed as absorbance (OD) at 570 nm; Control 1.97 nm. In short, it runs like this: as §1
The test system of another assay is Enterobacter cloacae. The assay is described as follows: Effect (1 mM) on Enterobacter cloacae growth under stressing conditions; Expressed as absorbance (OD) at 570 nm; Control 1.25 nm. A digest of the protocol: as §1
Another assay deals with Escherichia coli. The assay is described as follows: Effect (1 mM) on Escherichia coli growth under stressing conditions; Expressed as absorbance (OD) at 570 nm; Control 1.24 nm. In short, it runs like this:
as §1

The subject of a further assay is Klebsiella pneumoniae. The assay is described as follows: Effect (1 mM) on Klebsiella pneumoniae growth under stressing conditions; Expressed as absorbance (OD) at 570 nm; Control 1.80 nm. A digest of the protocol:
as §1

The next assay has as its system Pseudomonas aeruginosa. Nature of the assay: Effect (1 mM) on Pseudomonas aeruginosa growth under stressing conditions; Expressed as absorbance (OD) at 570 nm; Control 1.24 nm.
The test system of a further assay is Salmonella enterica. The assay is described as follows: Effect (1 mM) on Salmonella enterica growth under stressing conditions; Expressed as absorbance (OD) at 570 nm; Control 1.23 nm. A digest of the protocol:
as §1

A further assay concerns Serratia marcescens. Nature of the assay: Effect (1 mM) on Serratia marcescens growth under stressing conditions; Expressed as absorbance (OD) at 570 nm; Control 1.03 nm. In short, it runs like this:
as §1

The test system of another assay is Sinorhizobium meliloti. The assay is described as follows: Effect (1 mM) on Sinorhizobium meliloti growth under stressing conditions; Expressed as absorbance (OD) at 570 nm; Control 1.46 nm.

Consider `COc1cccc(C[N+](C)(C)CC(=O)O)c1`, for which the Absorbance worked out at 1.16 with Acinetobacter baumannii; 1.05 in the assay on Aeromonas hydrophila; 3.2 in the assay on Bacillus subtilis; 1.45 in the assay with Brevibacterium linens; 1.23 in the assay with Citrobacter freundii; 0.63 in assay [1]. Also, the Absorbance in the assay on Enterococcus faecalis was found to be 1.12; with Dickeya chrysanthemi it was 0.25; in the assay on Enterobacter cloacae, 1.11; in the assay with Escherichia coli, 0.18; in the assay with Klebsiella pneumoniae, 0.7; in the assay with Pseudomonas aeruginosa, 1.07. In addition, the Absorbance was found to be 1.11 with Salmonella enterica, 0.48 in the assay with Serratia marcescens and 1.7 with Sinorhizobium meliloti.
In the case of `C[N+](C)(CC(=O)O)Cc1ccccc1[N+](=O)[O-]`, the Absorbance in the assay with Acinetobacter baumannii amounted to 0.72; with Aeromonas hydrophila it was 0.2; in the assay with Bacillus subtilis, 3.06; with Brevibacterium linens it was 1.52; in the assay on Citrobacter freundii, 0.06; in assay [1], 0.26. Besides, the Absorbance turned out to be 1.3 in the assay with Enterococcus faecalis; 0.11 with Dickeya chrysanthemi; 0.46 with Enterobacter cloacae; 0.08 in the assay with Escherichia coli; 0.4 with Klebsiella pneumoniae; 0.11 with Pseudomonas aeruginosa. The Absorbance in the assay on Salmonella enterica was 0.23; in the assay with Serratia marcescens, 0.09; in the assay on Sinorhizobium meliloti it was 1.9.
Regarding `C[N+](C)(CC(=O)O)Cc1ccc([N+](=O)[O-])cc1`, the Absorbance with Acinetobacter baumannii turned out to be 0.19; in the assay on Aeromonas hydrophila, 0.06; with Bacillus subtilis, 0.18; in the assay with Brevibacterium linens, 1.74; with Citrobacter freundii, 0.03; in [1], 0.33. Also, the Absorbance stood at 1.23 in the assay with Enterococcus faecalis; 0.06 in the assay on Dickeya chrysanthemi; 0.24 with Enterobacter cloacae; 0.09 in the assay with Escherichia coli; 0.23 in the assay with Klebsiella pneumoniae; 0.16 in the assay on Pseudomonas aeruginosa. Moreover, the figures for the Absorbance in the assay with Salmonella enterica, in the assay on Serratia marcescens and with Sinorhizobium meliloti were 0.07, 0.07 and 1.85, respectively.
`C[N+](C)(CC(=O)O)Cc1ccccc1`: the Absorbance in the assay with Acinetobacter baumannii stood at 0.93; in the assay on Aeromonas hydrophila, 0.16; with Bacillus subtilis it was 3.2; with Brevibacterium linens, 0.88; in the assay with Citrobacter freundii, 1.32; in assay [1], 0.43. For the same compound, the Absorbance in the assay on Enterococcus faecalis came to 1.24; in the assay with Dickeya chrysanthemi, 0.22; with Enterobacter cloacae, 1.05; in the assay on Escherichia coli, 0.12; in the assay on Klebsiella pneumoniae, 0.46; in the assay on Pseudomonas aeruginosa, 0.06. Also, the figures for the Absorbance with Salmonella enterica, with Serratia marcescens and with Sinorhizobium meliloti were 1.24, 0.21 and 2.3, respectively.
